The source made the active and inactive calls.
Legend:
[1] = Metabolic stability in mouse liver microsomes assessed as clearance per mg protein at 5 uM preincubated for 10 mins followed by UDPGA addition and measured upto 60 mins by LC-MS/MS analysis; format: ADME, Microsome; settings: time < 70 min, read-out: CLH
Procedure, shortened: (§1)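 Compound at 5 μM final, in duplicate, from a 1 mM DMSO solution. Pre-incubated 10 min at 37 °C with human or mouse liver microsomes (0.5 mg/mL) in 50 mM potassium phosphate pH 7.4 with 3 mM MgCl2. The reaction was started with an NADPH-regenerating mix plus UDPGA. Samples taken at 0–60 min were quenched in ACN and analysed by LC–MS/MS. A no-cofactor control was included; 7-ethoxycoumarin and 7-hydroxycoumarin served as references.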

[2] = Metabolic stability in human liver microsomes assessed as clearance per mg protein at 5 uM preincubated for 10 mins followed by UDPGA addition and measured upto 60 mins by LC-MS/MS analysis; format: ADME, Microsome; settings: time < 70 min, read-out: CLH; procedure, shortened: as §1
[3] = Induction of LDLR expression in human HepG2 cells membrane in presence of 10 nM PCSK9 (reference value: 39.71 +/- 2.05%); format: functional
[4] = test system: HepG2; test: Cytotoxicity against human HepG2 cells assessed as reduction in cell viability upto 10 uM after 48 hrs by MTT assay; format: toxicity, cell-based; settings: hepg2, 48 h
Procedure, shortened: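 HepG2 cells treated 48 h with compound at 0.1–10,000 nM; viability read by MTT versus untreated control cells. Mean ± SD of three experiments run in triplicate.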

[5] = Induction of LDL uptake in human HepG2 cells incubated for 2 hrs in presence of 10 nM PCSK9 by fluorescent plate reader analysis (reference value: 51.69 +/- 15.30 %); format: functional
[6] = biological target: Proprotein convertase subtilisin/kexin type 9 (Homo sapiens) (UniProt Q8NBP7); test: Inhibition of PCSK9 mediated epinephrine induced platelet aggregation in human platelet rich plasma assessed as prevention of lag time reduction at 10 nM preincubated for 15 mins followed by PRP addition by light transmission aggregometry assay
Proprotein convertase subtilisin/kexin type 9 (Homo sapiens), sequence (Q8NBP7 31-152 limits assumed): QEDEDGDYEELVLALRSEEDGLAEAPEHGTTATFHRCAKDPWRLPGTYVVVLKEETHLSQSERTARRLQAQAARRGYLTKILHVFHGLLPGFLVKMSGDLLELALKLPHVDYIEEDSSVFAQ
Proprotein convertase subtilisin/kexin type 9 (Homo sapiens), sequence (Q8NBP7 153-692 limits assumed): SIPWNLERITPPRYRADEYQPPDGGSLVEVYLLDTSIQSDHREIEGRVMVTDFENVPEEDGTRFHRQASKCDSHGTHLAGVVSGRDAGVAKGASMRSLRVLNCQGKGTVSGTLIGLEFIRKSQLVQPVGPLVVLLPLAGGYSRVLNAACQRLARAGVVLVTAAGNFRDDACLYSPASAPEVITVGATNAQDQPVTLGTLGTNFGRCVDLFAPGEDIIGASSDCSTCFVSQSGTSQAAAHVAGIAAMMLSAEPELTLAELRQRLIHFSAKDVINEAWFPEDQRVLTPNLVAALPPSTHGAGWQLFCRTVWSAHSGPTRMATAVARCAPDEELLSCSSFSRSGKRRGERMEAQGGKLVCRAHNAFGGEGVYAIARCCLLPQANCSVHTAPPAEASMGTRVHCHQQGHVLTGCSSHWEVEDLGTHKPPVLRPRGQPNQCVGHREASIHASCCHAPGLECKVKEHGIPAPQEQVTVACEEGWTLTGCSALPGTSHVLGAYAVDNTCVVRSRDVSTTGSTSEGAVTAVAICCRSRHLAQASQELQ
Procedure, shortened: (§2)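 PRP from healthy donors (n = 5), prepared by centrifuging whole blood 10 min at 100g at room temperature without brakes. Recombinant PCSK9 (5 μg/mL) preincubated with compound for 15 min at room temperature, then added to PRP for 2 min at 37 °C. Aggregation triggered by subthreshold epinephrine (0.16 μM) and followed by light transmission aggregometry. Lag time and area under the curve were scored.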

[7] = Induction of LDLR expression in human HepG2 cells membrane in presence of 1 nM PCSK9 (reference value: 39.71 +/- 2.05%); format: functional
[8] = Induction of LDL uptake in human HepG2 cells incubated for 2 hrs in presence of 1 nM PCSK9 by fluorescent plate reader analysis (reference value: 51.69 +/- 15.30 %); format: functional
[9] = biological target: Proprotein convertase subtilisin/kexin type 9 (Homo sapiens) (UniProt Q8NBP7); test: Inhibition of PCSK9 mediated epinephrine induced platelet aggregation in human platelet rich plasma assessed as prevention of AUC increase at 10 nM preincubated for 15 mins followed by PRP addition by light transmission aggregometry assay; procedure, shortened: as §2

Structure (SMILES)	microsomal CLint at 5 µM [1] [µL/min/mg]	microsomal CLint at 5 µM [2] [µL/min/mg]	Activity [4]	other results
CCOc1ccc2ccc(=O)oc2c1 [ETHOXYCOUMARIN]	291	46.1	–	–
C#Cc1ncc(-c2ncc(-c3ccc4ccccc4c3)n2CCCC(C)(C)C)n1CCCCCNC	–	–	Non-Toxic	Activity [3]: 91.1%; Activity [5]: 81.87%
O=c1ccc2ccc(O)cc2o1 [UMBELLIFERONE]	533	390	–	–
CNCCCCCn1c(-c2ncc(-c3ccc4ccccc4c3)n2CCCC(C)(C)C)cnc1I	–	–	Non-Toxic	inhibition [6]: Active; Activity [7]: 101.1%; Activity [8]: 103.47%; inhibition [9]: Active

Reference: ChEMBL document CHEMBL5338811, “Computational Design, Synthesis, and Biological Evaluation of Diimidazole Analogues Endowed with Dual PCSK9/HMG-CoAR-Inhibiting Activity” (J Med Chem, 2023)
